Converted amounts (≈) assume the structure as drawn. The source made the active and inactive calls. The calls are words filed in the database; no cut-off is given here.
How the values were obtained:
[1] = system: Mycobacterium tuberculosis; assay: Antibacterial activity against Mycobacterium tuberculosis H37Rv at 16 ug/mL by micro plate alamar blue assay; assay type: functional
Procedure, shortened: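 M. tuberculosis H37Rv ATCC 27294 grown in BACTEC 12B medium; microplate Alamar blue assay (MABA). Primary screen at a single concentration of 16 µg/mL, read as percent inhibition.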

[2] = system: Mycobacterium tuberculosis; assay: Antibacterial activity against Mycobacterium tuberculosis H37Rv by micro plate alamar blue assay; assay type: functional
Candida albicans = assay: Antimicrobial activity against Candida albicans ATCC 90028; assay type: functional, organism-based
Cryptococcus neoformans = assay: Antimicrobial activity against Cryptococcus neoformans ATCC 90113; assay type: functional, organism-based
Aspergillus fumigatus = assay: Antimicrobial activity against Aspergillus fumigatus ATCC 90906; assay type: functional, organism-based
[3] = system: Mycobacterium intracellulare; assay: Antimicrobial activity against Mycobacterium intracellular ATCC 23068; assay type: functional, organism-based
Fusarium oxysporum [4] = assay: Antimicrobial activity against Fusarium oxysporum at 3 uM after 72 hrs by microtiter assay; assay type: functional
Procedure, shortened: (§1)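 96-well microdilution broth assay with conidia (3 × 10^5 conidia/mL, harvested from 7-day PDA cultures and filtered) against F. oxysporum, F. proliferatum and F. solani at 0.3, 3 and 30 µM. Plates were held at 24 ± 1 °C under a 12 h photoperiod. Growth was read at 620 nm at 24, 48 and 72 h and reported as percent inhibition from mean absorbance with standard error.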

Fusarium oxysporum [5] = assay: Antimicrobial activity against Fusarium oxysporum at 0.3 uM after 72 hrs by microtiter assay; assay type: functional; procedure, shortened: as §1
Fusarium solani [6] = assay: Antimicrobial activity against Fusarium solani at 30 uM after 48 hrs by microtiter assay; assay type: functional; procedure, shortened: as §1
Leishmania donovani = assay: Antiparasitic activity against Leishmania donovani; assay type: functional, organism-based
Fusarium oxysporum [7] = assay: Antimicrobial activity against Fusarium oxysporum at 30 uM after 72 hrs by microtiter assay; assay type: functional; procedure, shortened: as §1
Fusarium oxysporum [8] = assay: Antimicrobial activity against Fusarium oxysporum at 30 uM after 48 hrs by microtiter assay; assay type: functional; procedure, shortened: as §1
Fusarium proliferatum [9] = assay: Antimicrobial activity against Fusarium proliferatum at 30 uM after 48 hrs by microtiter assay; assay type: functional; procedure, shortened: as §1
Fusarium proliferatum [10] = assay: Antimicrobial activity against Fusarium proliferatum at 0.3 uM after 72 hrs by microtiter assay; assay type: functional; procedure, shortened: as §1
Fusarium solani [11] = assay: Antimicrobial activity against Fusarium solani at 0.3 uM after 72 hrs by microtiter assay; assay type: functional; procedure, shortened: as §1
Fusarium proliferatum [12] = assay: Antimicrobial activity against Fusarium proliferatum at 3 uM after 48 hrs by microtiter assay; assay type: functional; procedure, shortened: as §1
Fusarium solani [13] = assay: Antimicrobial activity against Fusarium solani at 3 uM after 72 hrs by microtiter assay; assay type: functional; procedure, shortened: as §1
Fusarium solani [14] = assay: Antimicrobial activity against Fusarium solani at 0.3 uM after 48 hrs by microtiter assay; assay type: functional; procedure, shortened: as §1
Fusarium oxysporum [15] = assay: Antimicrobial activity against Fusarium oxysporum at 0.3 uM after 48 hrs by microtiter assay; assay type: functional; procedure, shortened: as §1
Fusarium proliferatum [16] = assay: Antimicrobial activity against Fusarium proliferatum at 3 uM after 72 hrs by microtiter assay; assay type: functional; procedure, shortened: as §1
Fusarium solani [17] = assay: Antimicrobial activity against Fusarium solani at 3 uM after 48 hrs by microtiter assay; assay type: functional; procedure, shortened: as §1
Fusarium proliferatum [18] = assay: Antimicrobial activity against Fusarium proliferatum at 0.3 uM after 48 hrs by microtiter assay; assay type: functional; procedure, shortened: as §1
Fusarium proliferatum [19] = assay: Antimicrobial activity against Fusarium proliferatum at 30 uM after 72 hrs by microtiter assay; assay type: functional; procedure, shortened: as §1
Fusarium solani [20] = assay: Antimicrobial activity against Fusarium solani at 30 uM after 72 hrs by microtiter assay; assay type: functional; procedure, shortened: as §1
Fusarium oxysporum [21] = assay: Antimicrobial activity against Fusarium oxysporum at 3 uM after 48 hrs by microtiter assay; assay type: functional; procedure, shortened: as §1
Fusarium solani [22] = assay: Fungicidal activity against Fusarium solani at 30 uM after 72 hrs by microtiter assay; assay type: functional, organism-based
Procedure, shortened: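 After 72 h of microtiter broth exposure at 30 µM, 20 µL from each well was plated onto compound-free potato dextrose agar and incubated 3 days at 28 °C. No regrowth was scored fungicidal; regrowth was scored fungistatic.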

Fusarium oxysporum [23] = assay: Fungistatic activity against Fusarium oxysporum at 30 uM after 72 hrs by microtiter plate assay; assay type: functional, organism-based
Procedure, shortened: (§2)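 Conidia come from 7-day potato dextrose agar cultures, filtered and set photometrically (625 nm) to 3 × 10^5 conidia/mL. They are exposed to compound at 30 µM in 96-well microdilution broth at 24 ± 1 °C under a 12 h photoperiod. After 72 h, 20 µL per well is subcultured on drug-free potato dextrose agar at 28 °C for 3 days. No regrowth is scored fungicidal; regrowth is scored fungistatic.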

Fusarium proliferatum [24] = assay: Fungistatic activity against Fusarium proliferatum at 30 uM after 72 hrs by microtiter plate assay; assay type: functional, organism-based; procedure, shortened: as §2

Compound | inhibition at 16 µg/mL [1] | MIC [2] | MFC (Candida albicans) | MIC (Candida albicans) | MFC (Cryptococcus neoformans) | MIC (Cryptococcus neoformans) | MFC (Aspergillus fumigatus) | MIC (Aspergillus fumigatus) | MBC [3] | MIC [3] | also measured
CO[C@H]1/C=C/O[C@@]2(C)Oc3c(C)c(O)c4c(O)c(c(/C=N/N5CCN(C)CC5)c(O)c4c3C2=O)NC(=O)/C(C)=C\C=C\[C@H](C)[C@H](O)[C@@H](C)[C@@H](O)[C@@H](C)[C@H](OC(C)=O)[C@@H]1C [RIFAMPIN] | 93% | 0.08 µg/mL (≈ 0.0972 µM) | – | – | – | – | – | – | – | – | –
C/C=C1\NC(=O)[C@H](Cc2ccccc2)NC(=O)[C@@H](C(C)C)NC(=O)[C@@H]([C@@H](C)CC)NC(=O)[C@H](NC(=O)[C@H](NC(=O)[C@H](CCCN(CCCCCC)CCCCCC)NC(=O)[C@H]2CCCN2C(=O)[C@H](NC(=O)[C@@H](NC(=O)[C@@H](NC(=O)[C@H](NC(=O)CCCC(C)C)C(C)C)[C@@H](C)O)C(C)C)C(C)C)[C@@H](C)CC)[C@@H](C)OC(=O)[C@H](C(C)C)NC1=O | 91% | 9.4 µg/mL (≈ 5.71 µM) | > 20 µM | > 20 µM | > 20 µM | > 20 µM | > 20 µM | > 20 µM | > 20 µM | > 20 µM | –
C/C=C1\NC(=O)[C@H](Cc2ccccc2)NC(=O)[C@@H](C(C)C)NC(=O)[C@@H]([C@@H](C)CC)NC(=O)[C@H](NC(=O)[C@H](NC(=O)[C@H](CCCNCCCCCC)NC(=O)[C@H]2CCCN2C(=O)[C@H](NC(=O)[C@@H](NC(=O)[C@@H](NC(=O)[C@H](NC(=O)CCCC(C)C)C(C)C)[C@@H](C)O)C(C)C)C(C)C)[C@@H](C)CC)[C@@H](C)OC(=O)[C@H](C(C)C)NC1=O | 88% | > 16 µg/mL | 20 µM (≈ 31.2 µg/mL) | 20 µM (≈ 31.2 µg/mL) | 10 µM (≈ 15.6 µg/mL) | 5 µM (≈ 7.81 µg/mL) | 20 µM (≈ 31.2 µg/mL) | 10 µM (≈ 15.6 µg/mL) | > 20 µM | > 20 µM | inhibition at 3 µM (Fusarium oxysporum [4]): 0%; inhibition at 0.3 µM (Fusarium oxysporum [5]): 0%; inhibition at 30 µM (Fusarium solani [6]): 94.3%; IC90 (Leishmania donovani): 34 µg/mL (≈ 21.8 µM); inhibition at 30 µM (Fusarium oxysporum [7]): 89%; inhibition at 30 µM (Fusarium oxysporum [8]): 93.6%; inhibition at 30 µM (Fusarium proliferatum [9]): 95.3%; inhibition at 0.3 µM (Fusarium proliferatum [10]): 0%; inhibition at 0.3 µM (Fusarium solani [11]): 0%; inhibition at 3 µM (Fusarium proliferatum [12]): 0%; inhibition at 3 µM (Fusarium solani [13]): 0%; inhibition at 0.3 µM (Fusarium solani [14]): 0%; inhibition at 0.3 µM (Fusarium oxysporum [15]): 0%; inhibition at 3 µM (Fusarium proliferatum [16]): 0%; inhibition at 3 µM (Fusarium solani [17]): 0%; inhibition at 0.3 µM (Fusarium proliferatum [18]): 0%; inhibition at 30 µM (Fusarium proliferatum [19]): 92.8%; inhibition at 30 µM (Fusarium solani [20]): 94.7%; inhibition at 3 µM (Fusarium oxysporum [21]): 0%
C/C=C1\NC(=O)[C@H](Cc2ccccc2)NC(=O)[C@@H](C(C)C)NC(=O)[C@@H]([C@@H](C)CC)NC(=O)[C@H](NC(=O)[C@H](NC(=O)[C@H](CCCNCCCCCC)NC(=O)[C@H]2CCCN2C(=O)[C@@H](NC(=O)[C@H](NC(=O)[C@H](NC(=O)[C@@H](NC(=O)CCCC(C)C)C(C)C)[C@H](C)O)C(C)C)C(C)C)[C@@H](C)CC)[C@@H](C)OC(=O)[C@H](C(C)C)NC1=O | – | – | – | – | – | – | – | – | – | – | Activity (Fusarium solani [22]): Active; Activity (Fusarium oxysporum [23]): Active; Activity (Fusarium proliferatum [24]): Active

— ChEMBL document CHEMBL1148762, “Lysosome and HER3 (ErbB3) selective anticancer agent kahalalide F: semisynthetic modifications and antifungal lead-exploration studies” (J Med Chem, 2007)
